Experimental findings from ChEMBL document CHEMBL3763097, “Synthesis and biological evaluation of 5,10-dihydro-11H-dibenzo[b,e][1,4]diazepin-11-one structural derivatives as anti-cancer and apoptosis inducing agents” (Eur J Med Chem, 2016) are described below.

Test [1] has as its system MDA-MB-231. Nature of the test: Antimigratory activity in human MDA-MB-231 cells at 0.5 to 2 uM measured after 24 to 48 hrs by wound healing assay. Type of test: functional, cell-based. In outline: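 Wound-healing assay. Cells were seeded at 5×10^5 per well and grown 24 h to a confluent monolayer, then scratched once across the middle with a sterile pipette tip and washed twice with PBS. Compound was added at 0.5, 1 and 2 µM. Wound closure was photographed by phase-contrast microscopy at 0, 24 and 48 h in three or more random fields.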

Test [2] concerns A549. Put plainly: Induction of apoptosis in human A549 cells assessed as viable cells at 0.5 uM after 24 hrs by Annexin V-FITC/PI dual staining based flow cytometry (reference value: 85%). Type of test: functional. The following applies: A549, 24 h, read-out: Activity. (In general: In flow cytometry, cells or beads pass a laser one at a time.)
Test [3] relates to MDA-MB-231. Put plainly: Induction of apoptosis in human MDA-MB-231 cells assessed as necrotic cells at 2 uM after 24 hrs by Annexin V-FITC/PI dual staining based flow cytometry (reference value: 1.9%). Type of test: functional.
In test [4] the test system is MDA-MB-231. Nature of the test: Cell cycle arrest in human MDA-MB-231 cells assessed as accumulation at S phase at 0.5 uM after 24 to 48 hrs by propidium iodide staining based flow cytometry (reference value: 4.6%). The class given is functional. The method in brief: (§1)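 Cells were seeded at 1×10^6 per well and treated 24 h later with 0.5, 1 or 2 µM compound; DMSO-treated cells served as control. Methods give harvest at 48 h (floating plus trypsinised cells); the figure legend says 24 h. Cells were fixed in 70% ethanol for 30 min at 4 °C and stained with PI, Triton X-100 and RNase A for 15 min in the dark. 10000 events were counted by flow cytometry.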

Test [5] concerns A549 (human). Nature of the test: Induction of apoptosis in human A549 cells assessed as late apoptotic cells at 2 uM after 24 hrs by Annexin V-FITC/PI dual staining based flow cytometry (reference value: 6.2%).
For test [6], the system named is A549. Nature of the test: Induction of apoptosis in human A549 cells assessed as late apoptotic cells at 1 uM after 24 hrs by Annexin V-FITC/PI dual staining based flow cytometry (reference value: 4.5%). The class given is functional.
For test [7], the system named is MDA-MB-231. Put plainly: Cell cycle arrest in human MDA-MB-231 cells assessed as accumulation at G2/M phase at 1 uM after 24 to 48 hrs by propidium iodide staining based flow cytometry (reference value: 20.2%). Type of test: functional. The method in brief: as §1
The test system of test [8] is A549. Put plainly: Cell cycle arrest in human A549 cells assessed as accumulation at G0/G1 phase at 1 uM after 24 to 48 hrs by propidium iodide staining based flow cytometry (reference value: 49.1%). The class given is functional. The method in brief:
as §1

Test [9] can be described thus: Cytotoxicity against human U87MG cells assessed as growth inhibition after 72 hrs by MTT assay. Type of test: functional, cell-based, U-87MG ATCC. The note with it: U-87 MG. The method in brief: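 Cells in RPMI 1640 (PC-3, A549, MDA-MB-231) or DMEM (U87MG, MCF-7) with 10% FBS, passages 4-10, were seeded at 3000-5000 per well and left 24 h. Compounds in DMSO/medium were added for 72 h; DMSO served as control. MTT (5 mg/mL) was added for 4 h and formazan dissolved in DMSO. Absorbance was read at 570 nm minus 630 nm. % inhibition was taken versus DMSO, with IC50 by probit; mean ± SD of three experiments in triplicate.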
A general note: Formazan colour is commonly taken as a measure of viable cells.

Test [10] has as its system MDA-MB-231. Put plainly: Induction of apoptosis in human MDA-MB-231 cells assessed as early apoptotic cells at 0.5 uM after 24 hrs by Annexin V-FITC/PI dual staining based flow cytometry (reference value: 0.3%). The class given is functional.
The subject of test [11] is MDA-MB-231. Put plainly: Cell cycle arrest in human MDA-MB-231 cells assessed as accumulation at G2/M phase at 0.5 uM after 24 to 48 hrs by propidium iodide staining based flow cytometry (reference value: 20.2%). Type of test: functional. The method in brief:
as §1

SMILES strings stand for the structures.

A word on the IC50: it is the point on the concentration scale where inhibition reaches its midpoint. For `O=C1c2ccccc2Nc2ccccc2N1Cc1cn(Cc2ccccc2)nn1`, the inhibition entry in test [1] was “Dose-dependent effect”. Besides, the viability at 0.5 µM in test [2] stood at 75%. Moreover, the Activity in test [3] is reported as 2.5%; in test [4] it was 1.2%; in test [5], 15.6%; in test [6], 10.7%; in test [7], 33.6%; in test [8], 39.8%. In addition, the Activity was 16.8% in test [10] and 22.3% in test [11]. Further, the IC50 in test [9] amounted to 6.97 µM.
